From ChEMBL document CHEMBL1122082, “Alkaline phosphatase inhibition by a series of pyrido[2,1-b]quinazolines: A possible relationship with cromolyn-like antiallergy activity” (J Med Chem, 1982)
Active and inactive are the calls of the source. The calls are words filed in the database; no cut-off is given here.

Tests used:
Rattus norvegicus [1] = organism: Rattus norvegicus; experiment: Dose required for 50% inhibition of rat passive cutaneous anaphylaxis model; format: functional
How it was run: (§1)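 Antiserum dilutions were injected intradermally on the back. 48 h later rats got an i.v. challenge of 1 mg ovalbumin with 0.25% Evans blue in 1 mL saline, with compound dissolved in it, using slight-excess NaHCO3 if needed.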

Rattus norvegicus [2] = experiment: Percent inhibition of rat passive cutaneous anaphylaxis model after intravenous administration of the 0.5 mg/kg; format: functional; how it was run: as §1
Rattus norvegicus [3] = experiment: Percent inhibition of rat passive cutaneous anaphylaxis model after intravenous administration of the 0.5 mg/kg; IA is Inactive; format: functional, organism-based; parameters: dose 0.5 mg/kg; details: at 0.5 mg/kg; how it was run: as §1

SMILES: COc1ccc2nc3ccc(C(=O)O)cn3c(=O)c2c1
- ED50 (Rattus norvegicus [1]): 0.05 mg/kg

SMILES: O=C(O)c1ccc2nc3ccc(O)cc3c(=O)n2c1
- ED50 (Rattus norvegicus [1]): 0.05 mg/kg

SMILES: Cc1ccc2nc3ccc(-c4nn[nH]n4)cn3c(=O)c2c1
- inhibition in vivo at 0.5 mg/kg (Rattus norvegicus [2]): 100%

SMILES: O=C(O)c1cccn2c(=O)c3cc4ccccc4cc3nc12
- inhibition (Rattus norvegicus [3]): inactive

SMILES: COc1cc2nc3ccc(-c4nn[nH]n4)cn3c(=O)c2cc1OC
- inhibition in vivo at 0.5 mg/kg (Rattus norvegicus [2]): 100%

SMILES: O=C(O)c1ccn2c(=O)c3ccccc3nc2c1
- inhibition in vivo at 0.5 mg/kg (Rattus norvegicus [2]): 26%

SMILES: O=C(O)c1ccc2nc3ccccc3c(=O)n2c1
- ED50 (Rattus norvegicus [1]): 0.5 mg/kg

SMILES: O=C(O)c1cccn2c(=O)c3ccccc3nc12
- inhibition (Rattus norvegicus [3]): inactive

SMILES: O=C(O)C1=CN2CC3=C(CCCC3)N=C2C=C1
- inhibition (Rattus norvegicus [3]): inactive

SMILES: O=c1c2ccccc2nc2ccc(-c3nn[nH]n3)cn12
- inhibition in vivo at 0.5 mg/kg (Rattus norvegicus [2]): 68%

SMILES: COc1cc2nc3ccc(C(=O)O)cn3c(=O)c2cc1OC
- ED50 (Rattus norvegicus [1]): 0.05 mg/kg

SMILES: Cc1ccc2nc3ccc(C(=O)O)cn3c(=O)c2c1
- ED50 (Rattus norvegicus [1]): 0.05 mg/kg

SMILES: O=C(O)c1ccc2nc3cc4ccccc4cc3c(=O)n2c1
- ED50 (Rattus norvegicus [1]): 0.1 mg/kg

SMILES: O=c1c2cc3ccccc3cc2nc2ccc(-c3nn[nH]n3)cn12
- inhibition in vivo at 0.5 mg/kg (Rattus norvegicus [2]): 100%

SMILES: COc1ccc2nc3ccc(-c4nn[nH]n4)cn3c(=O)c2c1
- ED50 (Rattus norvegicus [1]): 0.03 mg/kg

SMILES: COc1ccc2c(=O)n3cc(-c4nn[nH]n4)ccc3nc2c1
- ED50 (Rattus norvegicus [1]): 0.5 mg/kg

SMILES: O=C(O)c1ccc2nccc(=O)n2c1
- inhibition (Rattus norvegicus [3]): inactive
